Structures are written as SMILES. Calls of active or inactive are those of the source. The calls are words filed in the database; no cut-off is given here.

Results on one compound are retold here after ChEMBL document CHEMBL4219101, “Discovery of 18β-glycyrrhetinic acid conjugated aminobenzothiazole derivatives as Hsp90-Cdc37 interaction disruptors that inhibit cell migration and reverse drug resistance” (Bioorg Med Chem, 2018).

The nature of test [1]: Inhibition of His-tagged full-length Hsp90 (unknown origin)/GST-tagged Cdc37M (unknown origin) interaction after 1 hr by HTRF assay. Set-up: species or system Homo sapiens. In outline: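 TR-FRET in PBS containing 400 mM KF, pH 7.3. His-tagged full-length Hsp90 and GST-Cdc37M, each 250 nM final, incubated with compound for 1 h at 37 °C. Anti-GST-Cryptate and anti-6His-XL665 then added for a further 0.5 h at 37 °C. Excitation 320 nm, emission 665/620 nm, reported as ratio ×10,000. Negative and blank controls run in each assay.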

Test [2] relates to A549. The test is described as follows: Inhibition of HSP90/Cdc37 interaction in human A549 cells assessed as suppression cellular migration at 5 to 10 uM after 24 hrs by wound healing assay. It is filed as cell-based. The essentials: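 Scratch wounds made in A549 monolayers, cells then exposed to 5 µM and 10 µM. Wound closure imaged by microscopy at 0 h and 24 h, magnification 200×.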

The subject of test [3] is A549. Kind of test: Induction of apoptosis in human A549 cells assessed as necrotic cells at 5 uM after 24 hrs by Annexin-V FITC/propidium iodide staining based flow cytometry (reference value: 2.32%).
Test [4] addresses T1, Heat shock protein HSP90 (Homo sapiens) (UniProt P07900+P08238). The test is described as follows: Inhibition of HSP90 in human A549 cells assessed as induction of HSP70 expression after 24 hrs by Western blot analysis. It is filed as cell-based. In outline: (§1)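 A549 cells exposed for 24 h, with geldanamycin as comparator. Whole-cell lysates separated by SDS-PAGE and immunoblotted for the named proteins. β-actin used as reference.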
For orientation: A western blot detects proteins with antibodies after separation by electrophoresis.

For test [5], the target named is T1, Heat shock protein HSP90 (Homo sapiens). Kind of test: Inhibition of HSP90 in human A549 cells assessed as induction of HSP27 expression after 24 hrs by Western blot analysis. It is filed as cell-based. In outline:
as §1

Test [6] relates to A549. Kind of test: Cell cycle arrest in human A549 cells assessed as accumulation at S phase at 10 uM after 48 hrs by propidium iodide staining-based flow cytometry (reference value: 19.62%). It is filed as functional. Background: In flow cytometry, cells or beads pass a laser one at a time.
Test [7] relates to A549. The test is described as follows: Cell cycle arrest in human A549 cells assessed as accumulation at S phase at 5 uM after 48 hrs by propidium iodide staining-based flow cytometry (reference value: 19.62%). It is filed as functional.
Test [8] concerns HCT-116. Kind of test: Antiproliferative activity against human HCT116 cells after 48 hrs by MTT assay. It is filed as functional, cell-based. The settings on record: HCT-116, 48 h. In outline: (§2)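 Cells in log phase seeded at about 1.0 × 10^5 cells/mL in 96-well plates, left 12 h at 37 °C, 5% CO2. Compounds dissolved in DMSO, added at 2.5, 5, 10, 20 and 50 µM, 48 h exposure. Absorbance read at 570/630 nm dual wavelength. Survival expressed relative to negative control. IC50 by Bliss method (n = 5), tests done in triplicate.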
In general terms: Tetrazolium dyes change colour on reduction, which living cells bring about.

The test system of test [9] is A549. Kind of test: Induction of apoptosis in human A549 cells assessed as upregulation of Bax protein expression after 24 hrs by Western blot analysis. It is filed as functional, cell-based. In outline: (§3)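 A549 cells exposed to 5 and 10 µM for 24 h. Lysates cleared at 20000g, protein quantified by BCA and equal amounts run on 12% SDS-PAGE, then transferred to PVDF. Blocked in 5% skim milk in TBST. Probed overnight at 4 °C with antibodies to Bcl-2, Bax, caspase-9, caspase-3 and β-actin (loading reference). Chemiluminescent detection. Three independent experiments.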

Test [10] deals with A549. Kind of test: Induction of apoptosis in human A549 cells assessed as viable cells at 5 uM after 24 hrs by Annexin-V FITC/propidium iodide staining based flow cytometry (reference value: 97.6%). The settings on record: A549, 24 h.
In test [11] the test system is MCF7. The test is described as follows: Antiproliferative activity against human MCF7 cells after 48 hrs by MTT assay. It is filed as functional, cell-based. The settings on record: MCF7, 48 h. In outline:
as §2

For test [12], the system named is A549. Kind of test: Inhibition of Hsp90/Cdc37 interaction in human A549 cells assessed as downregulation of Cdc37 in immunoprecipitated HSP90 complex at 5 to 10 uM after 24 hrs by Western blot analysis. It is filed as cell-based. In outline:
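A549 cells exposed to 5 and 10 µM for 24 h, geldanamycin 10 µM as comparator. Lysis in 20 mM Tris-HCl pH 7.4, 25 mM NaCl, 2 mM DTT, 20 mM Na2MoO4, 0.1% NP-40 and protease inhibitors. 500 µg protein immunoprecipitated overnight at 4 °C with anti-Hsp90 antibody, captured on protein G agarose, washed five times and boiled. Cdc37 and Hsp90 detected by Western blot, with input also blotted.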

For test [13], the system named is A549. Kind of test: Induction of apoptosis in human A549 cells assessed as late apoptotic cells at 5 uM after 24 hrs by Annexin-V FITC/propidium iodide staining based flow cytometry (reference value: 0.030%).
The test system of test [14] is A549. Kind of test: Cell cycle arrest in human A549 cells assessed as accumulation at G1 phase at 10 uM after 48 hrs by propidium iodide staining-based flow cytometry (reference value: 70.16%). It is filed as functional.
In test [15] the test system is A549. The test is described as follows: Induction of apoptosis in human A549 cells assessed as upregulation of cleaved caspase-9 protein expression after 24 hrs by Western blot analysis. It is filed as functional, cell-based. The essentials:
as §3

A short description of test [16]: Antiproliferative activity against human NCI-460 cells after 48 hrs by MTT assay. It is filed as functional, cell-based. To be noted: NCI-460, 48 h. In outline: as §2
For test [17], the target named is T1, Heat shock protein HSP90 (Homo sapiens). Kind of test: Inhibition of HSP90 in human A549 cells assessed as downregulation of phosphorylated akt expression after 24 hrs by Western blot analysis. It is filed as cell-based. In outline:
as §1

For test [18] the target is unchanged. The test is described as follows: Inhibition of HSP90 in human A549 cells assessed as downregulation of CDK4 expression after 24 hrs by Western blot analysis. It is filed as cell-based. In outline: as §1
Test [19] deals with A549. The test is described as follows: Induction of apoptosis in human A549 cells assessed as necrotic cells at 10 uM after 24 hrs by Annexin-V FITC/propidium iodide staining based flow cytometry (reference value: 2.32%).
For test [20], the system named is A549. The test is described as follows: Induction of apoptosis in human A549 cells assessed as upregulation of cleaved caspase-3 protein expression after 24 hrs by Western blot analysis. It is filed as functional, cell-based. In outline:
as §3

Test [21] deals with Heat shock protein HSP 90-alpha/Hsp90 co-chaperone Cdc37 (Homo sapiens) (UniProt P07900+Q16543). Kind of test: Inhibition of HSP90alpha/Cdc37 interaction in human A549 cells assessed as upregulation of HSP90alpha expression at 5 to 10 uM after 24 hrs by Western blot analysis. It is filed as cell-based. The essentials:
as §1

Test [22] concerns A549. The test is described as follows: Cell cycle arrest in human A549 cells assessed as accumulation at G1 phase at 5 uM after 48 hrs by propidium iodide staining-based flow cytometry (reference value: 70.16%). It is filed as functional.
Test [23] concerns A549. Kind of test: Induction of apoptosis in human A549 cells assessed as intracellular ROS levels at 10 uM after 24 hrs by FITC-DCF-DA-fluorescence based flow cytometry (reference value: 0.832%). It is filed as functional. In outline:
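A549 cells exposed to 5 and 10 µM for 24 h, untreated cells as control. Collected, washed with ice-cold PBS and loaded with DCFH-DA in cell-free medium for 20 min at 37 °C in the dark, then washed. Fluorescence measured by flow cytometry at 485 nm excitation and 538 nm emission. Mean ± S.D. of three independent experiments.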

Chain of Heat shock protein HSP 90-alpha/Hsp90 co-chaperone Cdc37 (Homo sapiens) (Q16543 whole entry, looked up, other chains not shown): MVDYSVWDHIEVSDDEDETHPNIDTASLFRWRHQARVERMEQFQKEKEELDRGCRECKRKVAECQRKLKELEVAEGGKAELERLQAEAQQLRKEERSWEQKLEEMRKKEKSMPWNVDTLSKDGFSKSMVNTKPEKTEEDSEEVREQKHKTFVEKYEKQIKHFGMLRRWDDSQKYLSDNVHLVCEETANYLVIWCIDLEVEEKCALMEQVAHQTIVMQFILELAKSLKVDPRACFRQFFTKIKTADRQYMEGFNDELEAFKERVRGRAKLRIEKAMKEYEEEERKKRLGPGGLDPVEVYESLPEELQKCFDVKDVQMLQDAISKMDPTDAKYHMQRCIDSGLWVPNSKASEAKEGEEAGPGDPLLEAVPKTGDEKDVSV

One may read the IC50 as the concentration that gives 50% inhibition. In general, viability refers to a read-out of living cells in per cent, often relative to untreated cells. Regarding `CCOC(=O)[C@@]1(C)CC[C@]2(C)CC[C@]3(C)C(=CC(=O)[C@@H]4[C@@]5(C)CC[C@H](OC(=O)CCC(=O)Nc6nc7ccc(F)cc7s6)C(C)(C)[C@@H]5CC[C@]43C)[C@@H]2C1`, the IC50 is 0.14 µM in [1], 7.97 µM in test [8], 6.37 µM in test [11] and 7.41 µM in [16]. The inhibition entry in test [2], in test [12] and in test [21] was “Active” in each case. Besides, the Activity in test [3] was 2.18%; in test [6] it was 40.35%; in test [7], 34.09%; in [9], “Dose-dependent effect”; in test [13], 3.84%; in test [14], 47.14%. The Activity result in test [15] was “Dose-dependent effect”; in test [19] it was 1.15%; in test [20], “Dose-dependent effect”; in test [22], 52.92%; in test [23], 67.5%. For the same compound, the inhibition entry in test [4], in test [5], in test [17] and in [18] was “Dose-dependent effect” in each case. Further, the viability at 5 µM in test [10] came out at 85.5%.
